Screens deposited in PubChem BioAssay by several laboratories.
ROMK primary – human ROMK K+ channel modulation, primary screen; P48048; 130,000 tested, 2% active; Tet-inducible ROMK, thallium flux fluorescence; actives lie on both sides; B-score at 10 µM;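 active = signal ratio slope over the read window, or its plate-corrected B-score, at least 3 SD from the plate mean, either direction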;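 also: B-score of the F/F0 ratio slope over 7 to 12 s after thallium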
Target sequence (P48048 whole entry, looked up): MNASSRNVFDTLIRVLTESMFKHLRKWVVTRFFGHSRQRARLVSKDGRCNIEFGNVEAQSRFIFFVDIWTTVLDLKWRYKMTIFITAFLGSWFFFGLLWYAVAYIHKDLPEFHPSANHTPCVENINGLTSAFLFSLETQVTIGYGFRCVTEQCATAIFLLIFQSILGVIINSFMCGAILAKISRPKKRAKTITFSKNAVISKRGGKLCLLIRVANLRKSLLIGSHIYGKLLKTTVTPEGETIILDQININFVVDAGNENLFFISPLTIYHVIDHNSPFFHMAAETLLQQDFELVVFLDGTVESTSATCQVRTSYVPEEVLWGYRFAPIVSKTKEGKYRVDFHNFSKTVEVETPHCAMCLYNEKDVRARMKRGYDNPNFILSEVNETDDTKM
MT stabilizer – stabilizes microtubules in HeLa cells; AID 2205; 200,000 tested, 0.83% active; HeLa tubulin immunostaining HCS, 24 h; share of cells brighter than vehicle mean+2SD; % tubulin-high responders, % at 10 µM;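 active = plate Z-score above 3 for both tubulin-high and condensed-nucleus cell shares, with cell loss under 80%, at 10 µM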;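 also: anti alpha tubulin signal scored within the nucleus-defined area of each cell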
HSV replic up – HSV replication enhancement. HSV replication augmentation in cells, fold increase. maximum fold increase. 220,000 tested, 0.005% active. AID 1956; in the data active = maximum fold increase above about 1.5; inconclusive = no clear call, values can overlap the other calls; tested in PC3 cells
b-catenin transl – alters nuclear translocation of beta-catenin in HeLa cells; AID 1665; immunofluorescence imaging; nuclear translocation activity, % at 5 µM; 190,000 tested, 0.3% active;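 active = nuclear translocation activity above 50% at 5 µM, with a well cell count of 50 or more; inconclusive = wells under 50 cells across six images, flagged as toxic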;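 also: per-cell ratio of nuclear to cytoplasmic median beta-catenin stain intensity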
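Signal – beta-catenin immunofluorescence imaging with DAPI · Test system – human HeLa cell line · Dosing – 5 µM primary single dose, 0.1% DMSO, 0.02–20 µM confirmation series · Measure – % activation, nuclear-to-cytoplasmic median beta-catenin signal ratio per cell · Incubation – 24 h compound exposure at 37°C, 5% CO2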
Insulin prom inh – TRM-6 insulin promoter activity inhibition; TRM-6 cells (human fetal islet line), insulin promoter-eGFP reporter, imaging; reporter expression induced with tamoxifen; inhibition, % at 2 µM; 130,000 tested, 0.9% active;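 active = inhibition above the mean plus 3 SD, with well images judged a real hit on visual review, cut at about 60% in these data, passing the limit was not always enough; inconclusive = inhibition over the cutoff but images rejected on review; inactive = inhibition not above the cutoff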
ROMK hit retest – retested hit modulating human ROMK potassium channel; shares compounds with ROMK primary; ROMK thallium flux, fluorescence ratio; active compounds read low; normalized thallium flux (F/F0 slope) at 10 µM; 3,000 tested, 54% active; AID 1917;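 active = Flux at 10 µM at least 3 SD below or above vehicle control mean in one or both replicates; inconclusive = no clear call, values can overlap the other calls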
Numbers stand for hits; . = inactive; ? = inconclusive; / = no result shown. An excerpt weighted towards active compounds, which were near 2.4% of everything screened.

SMILES	ROMK primary	MT stabilizer	HSV replic up	b-catenin transl	Insulin prom inh	ROMK hit retest
CCOC(=O)/C=c1\s/c(=C\c2ccc3c(c2)OCCO3)c(=O)n1CC(=O)NCC1CCCO1 (stereo unspecified)	.	.	.	.	.	/
CS(=O)(=O)N(CC(=O)N1CCCCCC1)c1ccccc1	.	.	.	.	.	/
COC(=O)c1cc2c(C)[nH]c(C)c2cc(C(=O)OC)c1=O	.	.	.	.	.	/
COc1ccc(-n2cc(C(=O)c3cc(Cl)ccc3O)cc(C#N)c2=O)cc1	2.7	.	.	.	.	.
NC1=Nc2cccc3cccc1c23	.	.	.	.	.	/
Cc1ccccc1C(=O)NNC(=O)C(=O)Nc1cccc(Cl)c1C	/	.	.	.	.	/
O=C1CCCC(O)=C1C(C#Cc1ccccc1)C1=C(O)CCCC1=O	-3.8	.	.	.	.	0.063
Cc1cccc(C(=O)Nc2ccc(C(=O)/C=C/c3cccnc3)cc2)c1	-2.4	.	.	/	.	?
COc1ccc(/C=N/NC(=O)c2cccnc2)cc1CSc1nc2ccccc2s1	/	.	.	153	/	.
NC(=O)C1=NOC(CNc2ncc(C(F)(F)F)cc2Cl)C1 (stereo unspecified)	2.4	.	.	/	.	.
COc1ccccc1N1CCN(C(=O)c2oc3ccc(F)cc3c2C)CC1	.	.	.	.	.	/
COc1nc(Cl)cn(-c2ccc(C)cc2)c1=O	/	.	.	.	.	/
CCOC(=O)C1(Cc2ccccc2)CCN(Cc2cn(CC(=O)OC)c3ccccc23)CC1	-3.3	.	.	.	/	0.055
O=C(NCCCN1CCOCC1)c1ccc(Sc2cccc(Cl)c2)c([N+](=O)[O-])c1	.	.	.	.	.	/
CCOC(=O)C(C)Oc1cccc2c(=O)n(CC(=O)NCc3ccco3)ccc12 (stereo unspecified)	/	.	.	73	/	.
CCOc1ccc(S(=O)(=O)N(C)CCO)cc1-c1nc2c(C(C)(C)C)nn(C)c2c(=O)[nH]1	-4.3	.	/	.	.	0.048
Cc1ccc(CSC(Nc2ccc(F)cc2)=C(C#N)C#N)cc1	.	.	.	.	.	.
Fc1ccc(CSc2ccc3nnc(-c4cccnc4)n3n2)cc1	.	.	.	.	/	/
O=C(/C=C/c1ccc(Cl)cc1)c1cccnc1	-8.1	.	.	/	.	0.043
COc1ccc(CCNC(=O)CN2CCC(C(N)=O)CC2)cc1	/	.	.	.	.	.
CCc1nnc(NC(=O)CSc2nnc(-c3ccc(OC)cc3)n2C)s1	.	.	.	.	.	/
CN(C)c1ccc(N=C/C=C2/N(C)c3ccccc3C2(C)C)cc1	/	.	.	.	/	0.054
COc1ccc(C2C(C#N)=C(N)OC(C(C)(C)C)=C2C#N)cc1OC (stereo unspecified)	-2.34	.	.	.	/	0.0677
CCOc1nc2ccccc2cc1C=O	5.3	.	.	.	/	0.12
COc1ccc(N(C(=O)/C=C/C(=O)Nc2cc(C)on2)C(C(=O)NC2CCCC2)c2ccccc2C)cc1 (stereo unspecified)	-6.4	.	.	.	.	0.057
SMILES	ROMK primary	MT stabilizer	HSV replic up	b-catenin transl	Insulin prom inh	ROMK hit retest
C=CCn1c(=S)[nH]c2sccc2c1=O	.	.	.	.	.	/
Cc1ccc(C)c(SCC(=O)Nc2cccnc2Cl)c1	.	.	.	.	.	/
O=[N+]([O-])/C=C\c1ccc(N2CCCC2)c(F)c1	/	.	/	.	.	0.042
c1ccc(Cc2nnc(N3CCOCC3)c3ccccc23)cc1	.	.	.	/	.	/
CCc1ccc2c(c1)/C(=N/OC)C(=O)N2	.	.	.	/	.	/
COc1ccccc1NC(=S)Nc1ccc2cn[nH]c2c1	.	.	.	.	/	/
FC(F)(F)c1nc2ccccc2[nH]1	/	/	.	.	/	/
CCOC(=O)Cn1nnnc1C(CC)N(Cc1cccs1)Cc1cc2cc(C)ccc2[nH]c1=O (stereo unspecified)	-4	.	.	.	/	.
O=c1c2ccccc2c(/C=N/c2nnc(Cc3ccccc3)s2)c(O)n1-c1ccc(Cl)cn1	-4.3	.	.	.	.	0.06
Cc1cccc[n+]1CCCCCCCCCC[n+]1ccccc1C	.	.	.	.	.	/
CCOc1ccc2[nH]c(=O)c(CN(Cc3ccco3)C(CC)c3nnnn3Cc3ccccc3)cc2c1 (stereo unspecified)	/	.	.	.	/	.
COc1cc([N+](=O)[O-])ccc1N/C=C/C(=O)c1cccs1	/	.	.	.	.	0.053
